Experimental data as given in paper PMC4422293 (Drug Design, Development and Therapy, 2015).
Where two headings read alike, the source gives them in different places.

Key:
[1] = Surface plasmon resonance binding to immobilized 3-Lipid II
Summary of the method: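 SPR was run at 25°C on a Biacore T100. About 50 RU of farnesyl (3-isoprene) Lipid II was amine-coupled to a CM5 chip. Running buffer was 10 mM HEPES, 150 mM NaCl, 0.05% P20, pH 7.4 (±3 mM EDTA) with 10% DMSO. Screening injections were at 10 μM, with control-cell subtraction and 30 s regeneration in 50 mM NaOH. Kd came from binding isotherms, averaged over three assays.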

[2] = system: Staphylococcus aureus (USA300) MRSA; assay: MIC by broth dilution; assay type: cell-based; settings: Table S2; unit not given
[3] = system: Staphylococcus aureus (VISA) ATCC 700699; assay: MIC by broth dilution; assay type: cell-based; settings: Table S2; unit not given
S. aureus (VISA) NRS22 = assay: MIC by broth dilution; assay type: cell-based, Staphylococcus aureus; settings: Table S2; unit not given
E. faecium F118 (VRE) = assay: MIC by broth dilution; assay type: cell-based; settings: Enterococcus faecium
[4] = system: Enterobacter aerogenes ATCC 13048; assay: MIC by broth dilution; assay type: cell-based; settings: Klebsiella aerogenes, ATCC13048
[5] = system: K. pneumoniae NR-15411 (KPC); assay: MIC by broth dilution; assay type: cell-based; settings: Klebsiella pneumoniae
[6] = system: Klebsiella pneumoniae NR-15410 (KPC); assay: MIC by broth dilution; assay type: cell-based
[7] = system: Acinetobacter baumannii BAA-1605; assay: MIC by broth dilution; assay type: cell-based; settings: BAA1605
P. aeruginosa ATCC 27853 = assay: MIC by broth dilution; assay type: cell-based; settings: Pseudomonas aeruginosa, ATCC27853
[8] = system: Acinetobacter baumannii ATCC 19606; assay: MIC by broth dilution; assay type: cell-based; settings: ATCC19606, Table 4, mean of three replicates
[9] = system: Staphylococcus aureus 1094 (MRSA); assay: MIC by broth dilution; assay type: cell-based
[10] = system: Enterobacter cloacae ATCC 13047; assay: MIC by broth dilution; assay type: cell-based; settings: ATCC13047
[11] = Cytotoxicity against mammalian cells; assay type: cell-based; settings: human, HeLa cells (ATCC CCL-2.2)
Summary of the method: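 HeLa cells (ATCC CCL-2.2) were exposed to the test compound for 72 h. CC50 is the concentration giving a half-maximal decrease in viability, averaged over two replicate assays.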

[12] = system: Enterococcus faecium EF1509 (VRE); assay: MIC by broth dilution; assay type: cell-based
[13] = system: S. aureus HFH-30123 (MRSA); assay: MIC by broth dilution; assay type: cell-based; settings: Staphylococcus aureus
[14] = system: Pseudomonas aeruginosa X13273; assay: MIC by broth dilution; assay type: cell-based
[15] = system: DNA, cell wall, protein, and lipid synthesis in S. aureus NCTC 8325; assay: Macromolecular synthesis assays, all pathways; assay type: cell-based, Staphylococcus aureus
S. aureus = assay: Antibacterial activity / killing of S. aureus; assay type: cell-based; settings: Staphylococcus aureus
[16] = read-out: Lipid II binding (Kd), Table 4, averages of three replicate assays

SMILES: Cc1cc(-c2ccccc2)cc(-c2ccccc2)[n+]1C [Z56760026, 1,2-Dimethyl-4,6-diphenylpyridin-1-ium]
- Kd ([1]; read-out: Lipid II binding Kd): 37 µM

SMILES: CN[C@H](CC(C)C)C(=O)N[C@H]1C(=O)N[C@@H](CC(N)=O)C(=O)N[C@H]2C(=O)N[C@H]3C(=O)N[C@H](C(=O)N[C@H](C(=O)O)c4cc(O)cc(O)c4-c4cc3ccc4O)[C@H](O)c3ccc(c(Cl)c3)Oc3cc2cc(c3O[C@@H]2O[C@H](CO)[C@@H](O)[C@H](O)[C@H]2O[C@H]2C[C@](C)(N)[C@H](O)[C@H](C)O2)Oc2ccc(cc2Cl)[C@H]1O [Vancomycin]
- Antibacterial activity (MIC) [2]: ≤ 0.5
- Antibacterial activity (MIC) [3]: 8
- Antibacterial activity (MIC) (S. aureus (VISA) NRS22): 8

SMILES: CN1/C(=C/C=C/c2cc(-c3ccccc3)cc(-c3ccccc3)[n+]2C)C(C)(C)c2ccccc21.F[B-](F)(F)F [SF-5-219, 1-Methyl-2,4-diphenyl-6-((1E,3E)-3-(1,3,3-trimethylindolin-2-ylidene)prop-1-en-1-yl)pyridin-1-ium tetrafluoroborate]
- MIC (E. faecium F118 (VRE)): 5 µg/mL
- Kd [1, 16]: 7.4 ± 3.08 µM
- MIC [4]: 32 µg/mL
- MIC [5]: 32 µg/mL
- MIC [6]: 32 µg/mL
- MIC [7]: 8 µg/mL
- MIC (P. aeruginosa ATCC 27853): ≥ 32 µg/mL
- MIC [8]: 8 µg/mL
- MIC [9]: 1 µg/mL
- MIC [10]: ≥ 32 µg/mL
- CC50 at 72 h [11]: 0.25 µg/mL
- MIC [12]: 0.5 µg/mL
- MIC [13]: 1 µg/mL
- MIC [14]: ≥ 32 µg/mL

SMILES: CC(C)[n+]1c(/C=C/C=C2/N(C)c3ccccc3C2(C)C)cc(-c2ccccc2)cc1-c1ccccc1.F[B-](F)(F)F [SF-5-330, 1-Isopropyl-2,4-diphenyl-6-((1E,3E)-3-(1,3,3-trimethylindolin-2-ylidene)prop-1-en-1-yl)pyridin-1-ium tetrafluoroborate]
- MIC (E. faecium F118 (VRE)): 5 µg/mL
- Kd [1, 16]: 0.54 ± 0.16 µM
- MIC [4]: 8 µg/mL
- MIC [5]: 25.4 µg/mL
- MIC [6]: 10 µg/mL
- MIC [7]: 8 µg/mL
- MIC (P. aeruginosa ATCC 27853): 8 µg/mL
- MIC [8]: 8 µg/mL
- MIC [9]: 1 µg/mL
- MIC [10]: 16 µg/mL
- CC50 at 72 h [11]: 0.33 µg/mL
- MIC [12]: 0.5 µg/mL
- MIC [13]: 1 µg/mL
- MIC [14]: 4 µg/mL
- inhibition of macromolecular synthesis pathways [15]: inhibited all pathways at low concentrations
- MIC (S. aureus): 1 µg/mL

SMILES: CN1/C(=C/C=C/c2cc(-c3ccccc3)cc(-c3ccccc3)[n+]2CCO)C(C)(C)c2ccccc21.F[B-](F)(F)F [SF-5-332, 1-(2-Hydroxyethyl)-2,4-diphenyl-6-((1E,3E)-3-(1,3,3-trimethylindolin-2-ylidene)prop-1-en-1-yl)pyridin-1-ium tetrafluoroborate]
- MIC (E. faecium F118 (VRE)): 8 µg/mL
- Kd [1, 16]: 4.4 ± 3.02 µM
- MIC [4]: ≥ 32 µg/mL
- MIC [5]: ≥ 32 µg/mL
- MIC [6]: ≥ 32 µg/mL
- MIC [7]: 20.2 µg/mL
- MIC (P. aeruginosa ATCC 27853): ≥ 32 µg/mL
- MIC [8]: 20.2 µg/mL
- MIC [9]: 1 µg/mL
- MIC [10]: ≥ 32 µg/mL
- CC50 at 72 h [11]: 0.8 µg/mL
- MIC [12]: 1 µg/mL
- MIC [13]: 1 µg/mL
- MIC [14]: ≥ 32 µg/mL

SMILES: CCOc1ccc(-c2cc(C=CC=C3N(C)c4ccccc4C3(C)C)o[c+](-c3ccc(OCC)cc3)c2)cc1 [BAS00127537, 2,4-Bis-(4-ethoxy-phenyl)-6-[3-(1,3,3-trimethyl-1,3-dihydro-indol-2-ylidene)-propenyl]-pyranylium]
- reduction in Lipid II-binding affinity compared to BAS00127538 ([1]; from Table 1): ~ 15 fold

SMILES: CC(C)C[n+]1c(/C=C/C=C2/N(C)c3ccccc3C2(C)C)cc(-c2ccccc2)cc1-c1ccccc1.F[B-](F)(F)F [SF-5-331, 1-Isobutyl-2,4-diphenyl-6-((1E,3E)-3-(1,3,3-trimethylindolin-2-ylidene)prop-1-en-1-yl)pyridin-1-ium tetrafluoroborate]
- MIC (E. faecium F118 (VRE)): 2 µg/mL
- Kd [1, 16]: 0.34 ± 0.24 µM
- MIC [4]: 32 µg/mL
- MIC [5]: 32 µg/mL
- MIC [6]: 16 µg/mL
- MIC [7]: 8 µg/mL
- MIC (P. aeruginosa ATCC 27853): 32 µg/mL
- MIC [8]: 8 µg/mL
- MIC [9]: 1 µg/mL
- MIC [10]: 32 µg/mL
- CC50 at 72 h [11]: 0.26 µg/mL
- MIC [12]: 0.5 µg/mL
- MIC [13]: 1 µg/mL
- MIC [14]: 8 µg/mL
- inhibition of macromolecular synthesis pathways [15]: inhibited all pathways at low concentrations
- MIC (S. aureus): 1 µg/mL

SMILES: CN(C)CC[n+]1c(/C=C/C=C2/N(C)c3ccccc3C2(C)C)cc(-c2ccccc2)cc1-c1ccccc1.F[B-](F)(F)F [SF-5-334, 1-(2-(Dimethylamino)ethyl)-2,4-diphenyl-6-((1E,3E)-3-(1,3,3-trimethylindolin-2-ylidene)prop-1-en-1-yl) pyridin-1-ium tetrafluoroborate]
- MIC (E. faecium F118 (VRE)): 32 µg/mL
- Kd [1, 16]: 1.9 ± 0.86 µM
- MIC [4]: ≥ 32 µg/mL
- MIC [5]: ≥ 32 µg/mL
- MIC [6]: ≥ 32 µg/mL
- MIC [7]: 32 µg/mL
- MIC (P. aeruginosa ATCC 27853): ≥ 32 µg/mL
- MIC [8]: 32 µg/mL
- MIC [9]: 16 µg/mL
- MIC [10]: ≥ 32 µg/mL
- CC50 at 72 h [11]: 2.25 µg/mL
- MIC [12]: 8 µg/mL
- MIC [13]: 16 µg/mL
- MIC [14]: ≥ 32 µg/mL
